ChEMBL document CHEMBL3585272, “Syntheses and Antibacterial Activity of N-Acylated Ciprofloxacin Derivatives Based on the Trimethyl Lock” (ACS Med Chem Lett, 2015)
Values after ≈ are worked out from the molar mass of the structure shown.

Key:
Micrococcus luteus [1] = assay: Antibacterial activity against Micrococcus luteus ATCC 10240 at 0.1 mM incubated for 24 hrs at 37 degC by agar diffusion assay; type: functional; conditions: ATCC 10240, 24 h, read-out: DIZ
Outline: (§1)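 Agar well diffusion. 50 μL of a 0.1 mM solution in 1:9 DMSO/MeOH was added to 9 mm wells in Standard I nutrient agar or Mueller Hinton II agar. Plates were incubated at 37 °C for 24 h, or 44 h for M. vaccae, then inhibition zones were read. Unclear zones were scored separately.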

Mycolicibacterium vaccae [2] = assay: Antibacterial activity against Mycobacterium vaccae IMET10670 at 0.1 mM incubated for 44 hrs at 37 degC by agar diffusion assay; type: functional; conditions: IMET10670, 44 h, read-out: DIZ; outline: as §1
Acinetobacter baumannii [3] = assay: Antibacterial activity against Acinetobacter baumannii ATCC 17961 at 0.1 mM incubated for 24 hrs at 37 degC by agar diffusion assay; type: functional; conditions: ATCC 17961, 24 h, read-out: DIZ; outline: as §1
Pseudomonas aeruginosa [4] = assay: Antibacterial activity against wild type Pseudomonas aeruginosa K799 at 0.1 mM incubated for 24 hrs at 37 degC by agar diffusion assay; type: functional; conditions: K799, 24 h, read-out: DIZ; outline: as §1
Pseudomonas aeruginosa [5] = assay: Antibacterial activity against Pseudomonas aeruginosa K799/61 at 0.1 mM incubated for 24 hrs at 37 degC by agar diffusion assay; type: functional; conditions: K799/61, 24 h, read-out: DIZ; outline: as §1
Escherichia coli [6] = assay: Antibacterial activity against Escherichia coli X580 at 0.1 mM incubated for 24 hrs at 37 degC by agar diffusion assay; type: functional; conditions: X580, 24 h, read-out: DIZ; outline: as §1
Escherichia coli [7] = assay: Antibacterial activity against Escherichia coli DC0 at 0.1 mM incubated for 24 hrs at 37 degC by agar diffusion assay; type: functional; conditions: DC0, 24 h, read-out: DIZ; outline: as §1
Escherichia coli [8] = assay: Antibacterial activity against Escherichia coli DC2 at 0.1 mM incubated for 24 hrs at 37 degC by agar diffusion assay; type: functional; conditions: DC2, 24 h, read-out: DIZ; outline: as §1
Bacillus subtilis [9] = assay: Antibacterial activity against Bacillus subtilis ATCC 6633 at 0.1 mM incubated for 24 hrs at 37 degC by agar diffusion assay; type: functional; conditions: ATCC 6633, 24 h, read-out: DIZ; outline: as §1
Staphylococcus aureus [10] = assay: Antibacterial activity against Staphylococcus aureus SG511 at 0.1 mM incubated for 24 hrs at 37 degC by agar diffusion assay; type: functional; conditions: SG511, 24 h, read-out: DIZ; outline: as §1
Staphylococcus aureus [11] = assay: Antibacterial activity against Staphylococcus aureus SG511 at 5 ug/ml incubated for 24 hrs at 37 degC by agar diffusion assay; conditions: SG511, 24 h, read-out: DIZ
Micrococcus luteus [12] = assay: Antibacterial activity against Micrococcus luteus ATCC 10240 at 5 ug/ml incubated for 24 hrs at 37 degC by agar diffusion assay; type: functional; conditions: ATCC 10240, 24 h, read-out: DIZ
Outline: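 Agar well diffusion: the drug was dissolved in water and added to 9 mm wells cut in Standard I Nutrient Agar or Mueller Hinton II agar seeded with the strain. Inhibition zone diameters were read after 24 h at 37 °C. Zones were scored as very unclear where the zone boundary was indistinct.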

Mycolicibacterium vaccae [13] = assay: Antibacterial activity against Mycobacterium vaccae IMET10670 at 5 ug/ml incubated for 44 hrs at 37 degC by agar diffusion assay; type: functional; conditions: IMET10670, 44 h, read-out: DIZ
Outline: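 Agar well diffusion with the sample in H2O at 5 μg/mL. 50 μL was added to 9 mm wells in nutrient or Mueller Hinton II agar. Plates were incubated at 37 °C for 24 h, or 44 h for M. vaccae, and inhibition zones were read.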

Escherichia coli [14] = assay: Antibacterial activity against Escherichia coli DC0 at 5 ug/ml incubated for 24 hrs at 37 degC by agar diffusion assay; conditions: DC0, 24 h, read-out: DIZ
Bacillus subtilis [15] = assay: Antibacterial activity against Bacillus subtilis ATCC 6633 by broth microdilution method; type: functional
Outline: (§2)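 Broth microdilution in Mueller-Hinton broth No.2 (MHII) following CLSI guidelines. The MIC (μM) was read by visual end point. Each compound was tested in triplicate.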

Staphylococcus aureus [16] = assay: Antibacterial activity against Staphylococcus aureus SG511 by broth microdilution method; type: functional; outline: as §2
Micrococcus luteus [17] = assay: Antibacterial activity against Micrococcus luteus ATCC 10240 by broth microdilution method; type: functional; outline: as §2
Mycolicibacterium vaccae [18] = assay: Antibacterial activity against Mycobacterium vaccae IMET10670 by broth microdilution method; type: functional; outline: as §2
Acinetobacter baumannii [19] = assay: Antibacterial activity against Acinetobacter baumannii ATCC 17961 by broth microdilution method; type: functional; outline: as §2
Pseudomonas aeruginosa [20] = assay: Antibacterial activity against wild type Pseudomonas aeruginosa K799 by broth microdilution method; type: functional; outline: as §2
Pseudomonas aeruginosa [21] = assay: Antibacterial activity against Pseudomonas aeruginosa K799/61 by broth microdilution method; type: functional; outline: as §2
Escherichia coli [22] = assay: Antibacterial activity against Escherichia coli DC0 by broth microdilution method; type: functional; outline: as §2
Escherichia coli [23] = assay: Antibacterial activity against Escherichia coli DC2 by broth microdilution method; type: functional; outline: as §2
Bacillus subtilis [24] = assay: microbe, parasite or virus in culture; conditions: ATCC 6633, 24 h, read-out: DIZ
Acinetobacter baumannii [25] = assay: microbe, parasite or virus in culture; conditions: ATCC 17961, 24 h, read-out: DIZ
Pseudomonas aeruginosa [26] = assay: microbe, parasite or virus in culture; conditions: K799, 24 h, read-out: DIZ
Pseudomonas aeruginosa [27] = assay: microbe, parasite or virus in culture; conditions: K799/61, 24 h, read-out: DIZ
Bacillus subtilis [28] = assay: microbe, parasite or virus in culture; conditions: ATCC 6633, 24 h, read-out: DIZ; remark: listed apart in the source
Acinetobacter baumannii [29] = assay: microbe, parasite or virus in culture; conditions: ATCC 17961, 24 h, read-out: DIZ; remark: listed apart in the source
Pseudomonas aeruginosa [30] = assay: microbe, parasite or virus in culture; conditions: K799/61, 24 h, read-out: DIZ; remark: listed apart in the source
[31] = Retention time of the compound in presence of methyl mercaptoacetate in CH3CN/PBS solution at 37 degC incubated for 3 hrs by HPLC method; type: physicochemical; conditions: buffer
Mycolicibacterium vaccae [32] = assay: Antibacterial activity against Mycobacterium vaccae IMET10670 assessed as unclear inhibition zone or inhibition zone with many colonies at 0.1 mM incubated for 44 hrs at 37 degC by agar diffusion assay; type: functional; conditions: IMET10670, 44 h, read-out: DIZ; outline: as §1
Acinetobacter baumannii [33] = assay: Antibacterial activity against Acinetobacter baumannii ATCC 17961 assessed as unclear inhibition zone or inhibition zone with many colonies at 0.1 mM incubated for 24 hrs at 37 degC by agar diffusion assay; type: functional; conditions: ATCC 17961, 24 h, read-out: DIZ; outline: as §1
Pseudomonas aeruginosa [34] = assay: Antibacterial activity against wild type Pseudomonas aeruginosa K799 assessed as unclear inhibition zone or inhibition zone with many colonies at 0.1 mM incubated for 24 hrs at 37 degC by agar diffusion assay; type: functional; conditions: K799, 24 h, read-out: DIZ; outline: as §1
Pseudomonas aeruginosa [35] = assay: Antibacterial activity against Pseudomonas aeruginosa K799/61 assessed as unclear inhibition zone or inhibition zone with many colonies at 0.1 mM incubated for 24 hrs at 37 degC by agar diffusion assay; type: functional; conditions: K799/61, 24 h, read-out: DIZ; outline: as §1
Escherichia coli [36] = assay: Antibacterial activity against Escherichia coli X580 assessed as unclear inhibition zone or inhibition zone with many colonies at 0.1 mM incubated for 24 hrs at 37 degC by agar diffusion assay; type: functional; conditions: X580, 24 h, read-out: DIZ; outline: as §1
Escherichia coli [37] = assay: Antibacterial activity against Escherichia coli DC0 assessed as unclear inhibition zone or inhibition zone with many colonies at 0.1 mM incubated for 24 hrs at 37 degC by agar diffusion assay; type: functional; conditions: DC0, 24 h, read-out: DIZ; outline: as §1

Structure (SMILES) | zone of inhibition at 100 µM (Micrococcus luteus [1]) [mm] | zone of inhibition at 100 µM (Mycolicibacterium vaccae [2]) [mm] | zone of inhibition at 100 µM (Acinetobacter baumannii [3]) [mm] | zone of inhibition at 100 µM (Pseudomonas aeruginosa [4]) [mm] | zone of inhibition at 100 µM (Pseudomonas aeruginosa [5]) [mm] | zone of inhibition at 100 µM (Escherichia coli [6]) [mm] | zone of inhibition at 100 µM (Escherichia coli [7]) [mm] | zone of inhibition at 100 µM (Escherichia coli [8]) [mm] | zone of inhibition at 100 µM (Bacillus subtilis [9]) [mm] | zone of inhibition at 100 µM (Staphylococcus aureus [10]) [mm] | MIC (Bacillus subtilis [15]) [µM] | MIC (Staphylococcus aureus [16]) [µM] | MIC (Micrococcus luteus [17]) [µM] | MIC (Mycolicibacterium vaccae [18]) [µM] | MIC (Acinetobacter baumannii [19]) [µM] | MIC (Pseudomonas aeruginosa [20]) [µM] | MIC (Pseudomonas aeruginosa [21]) [µM] | MIC (Escherichia coli [22]) [µM] | MIC (Escherichia coli [23]) [µM] | Retention_time [31] [min] | further results
CC1=C(N)C(=O)C(C(C)(C)CC(=O)O)=C(C)C1=O | 0 | 0 | 0 | 0 | 0 | 0 | 0 | 0 | 0 | 0 | – | – | – | – | – | – | – | – | – | – | –
O=C(O)c1cn(C2CC2)c2cc(N3CCNCC3)c(F)cc2c1=O [CIPROFLOXACIN] | – | – | – | – | – | – | – | – | – | – | 0.03 (≈ 0.00994 µg/mL) | 0.47 (≈ 0.156 µg/mL) | 8 (≈ 2.65 µg/mL) | 0.47 (≈ 0.156 µg/mL) | 0.24 (≈ 0.0795 µg/mL) | 0.47 (≈ 0.156 µg/mL) | 0.24 (≈ 0.0795 µg/mL) | 0.47 (≈ 0.156 µg/mL) | 0.24 (≈ 0.0795 µg/mL) | – | zone of inhibition at 5 µg/mL (Staphylococcus aureus [11]): 21 mm; zone of inhibition at 5 µg/mL (Micrococcus luteus [12]): 0 mm; zone of inhibition at 5 µg/mL (Mycolicibacterium vaccae [13]): 23 mm; zone of inhibition at 5 µg/mL (Escherichia coli [14]): 18 mm; zone of inhibition at 1.66 µg/mL (Bacillus subtilis [24]): 20 mm; zone of inhibition at 5 µg/mL (Acinetobacter baumannii [25]): 18 mm; zone of inhibition at 1.66 µg/mL (Pseudomonas aeruginosa [26]): 15 mm; zone of inhibition at 1.66 µg/mL (Pseudomonas aeruginosa [27]): 19 mm; zone of inhibition at 1.66 µg/mL (Bacillus subtilis [28]): 24 mm; zone of inhibition at 5 µg/mL (Acinetobacter baumannii [29]): 21 mm; zone of inhibition at 1.66 µg/mL (Pseudomonas aeruginosa [30]): 24 mm
c1ccc(N2CCNCC2)cc1 [PHENYLPIPERAZINE] | – | – | – | – | – | – | – | – | – | – | – | – | – | – | – | – | – | – | – | 8.5 | –
CC1=C(N)C(=O)C(C(C)(C)CC(=O)N2CCN(c3cc4c(cc3F)c(=O)c(C(=O)O)cn4C3CC3)CC2)=C(C)C1=O | 17 | 24 | 24 | 22 | 31 | 31 | 16 | 23 | 36 | 31 | < 0.05 | < 0.05 | 12.5 (≈ 7.06 µg/mL) | 2 (≈ 1.13 µg/mL) | 0.6 (≈ 0.339 µg/mL) | 2.5 (≈ 1.41 µg/mL) | 5 (≈ 2.82 µg/mL) | 25 (≈ 14.1 µg/mL) | 12.5 (≈ 7.06 µg/mL) | – | zone of inhibition at 100 µM (Mycolicibacterium vaccae [32]): 30 mm; zone of inhibition at 100 µM (Acinetobacter baumannii [33]): 30 mm; zone of inhibition at 100 µM (Pseudomonas aeruginosa [34]): 32 mm; zone of inhibition at 100 µM (Pseudomonas aeruginosa [35]): 35 mm; zone of inhibition at 100 µM (Escherichia coli [36]): 37 mm; zone of inhibition at 100 µM (Escherichia coli [37]): 23 mm
CC1=CC(=O)C(C(C)(C)CC(=O)N2CCN(c3ccccc3)CC2)=C(C)C1=O | – | – | – | – | – | – | – | – | – | – | – | – | – | – | – | – | – | – | – | 11.1 | –
